Reference: ChEMBL document CHEMBL1138199, “Identification of compounds with anti-West Nile Virus activity” (J Med Chem, 2006)

Key:
BHK-21 [1] = assay: Inhibition of West Nile virus VLP replicon in BHK21 cell line; assay type: functional, cell-based; settings: Mesocricetus auratus
Procedure, shortened: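 Naive BHK-21 cells infected with virus-like particles, made by expressing WNV structural proteins in cells carrying the Rluc-Neo-Rep replicon, which package replicon RNA. This captures entry and replication but not assembly. Inhibition is read as suppression of Renilla luciferase signal. Compounds were given in 1% DMSO final, and EC50 is in µM.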

BHK-21 [2] = assay: Cytotoxicity against BHK21 cell line by MTT assay; assay type: functional; settings: Mesocricetus auratus
Procedure, shortened: (§1)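 MTT cytotoxicity assay run in BHK-21 and Vero cells on compounds giving >50% Rluc inhibition in the primary screens; CC50 reported in µM.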

West Nile virus [3] = assay: Inhibition of West Nile virus in Vero cells at 33 uM; values are per cent of control
West Nile virus [4] = assay: Activity against West Nile virus RlucRep RNA translation in BHK21 cells at 33 uM, 4 h post transfection; assay type: functional, BHK-21
Procedure, shortened: (§2)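 BHK cells transfected with WN RlucRep RNA (transient replicon), incubated with compound at 33 or 100 µM; luciferase read at 2, 4 and 72 h post-transfection. 2 and 4 h signals report viral translation, 72 h reports RNA synthesis. Activity given as percent of luciferase signal versus mock-treated transfection; average of two to three experiments.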

West Nile virus [5] = assay: Inhibition of West Nile viral Rluc-Neo-Rep in BHK21 cell line; assay type: functional, organism-based; settings: BHK-21
Procedure, shortened: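 BHK-21 cell line stably carrying Rluc-Neo-Rep replicon; inhibition read as suppression of Renilla luciferase signal. Initial screen at 30 µM, 1% DMSO final; EC50 (µM) then determined.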

West Nile virus [6] = assay: Inhibition of West Nile virus in Vero cells at 3.7 uM; values are per cent of control
West Nile virus [7] = assay: Activity against West Nile virus RlucRep RNA synthesis in BHK21 cells at 33 uM, 72 hr post transfection; assay type: functional, BHK-21; procedure, shortened: as §2
West Nile virus [8] = assay: Inhibition of West Nile virus in Vero cells at 100 uM; values are per cent of control
West Nile virus [9] = assay: Activity against West Nile virus RlucRep RNA synthesis in BHK21 cells at 100 uM, 72 h post transfection; assay type: functional, BHK-21; procedure, shortened: as §2
West Nile virus [10] = assay: Inhibition of Rluc-FL-WNV replicon in Vero cells; assay type: functional, organism-based
Procedure, shortened: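 Vero cells infected with full-length WNV carrying Renilla luciferase reporter (Rluc-FL-WNV), covering entry, replication and assembly; inhibition read as suppression of luciferase signal. Compounds first screened at 30 µM in 1% DMSO final, then EC50 (µM) determined.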

West Nile virus [11] = assay: Activity against West Nile virus RlucRep RNA translation in BHK21 cells at 33 uM, 2 hr post transfection; assay type: functional, BHK-21; procedure, shortened: as §2
West Nile virus [12] = assay: Activity against West Nile virus RlucRep RNA translation in BHK21 cells at 100 uM, 2 hr post transfection; assay type: functional, BHK-21; procedure, shortened: as §2
Vero [13] = assay: Inhibition of West Nile viral Rluc-Neo-Rep in Vero cells; assay type: functional, cell-based; settings: Chlorocebus sabaeus
Procedure, shortened: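 Vero cells containing the Rluc-Neo-Rep replicon, used to check cell-line dependence; inhibition measured as suppression of Renilla luciferase signal, EC50 in µM.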

[14] = Therapeutic index (CC50/EC50) in BHK21 cells; assay type: cell-based, BHK-21; settings: hamster, read-out: Ratio CC50/EC50
Procedure, shortened: (§3)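 TI computed as CC50/EC50, using MTT CC50 and replicon EC50 in BHK-21 cells, or MTT CC50 and Rluc-FL-WNV EC50 in Vero cells.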

West Nile virus [15] = assay: Activity against West Nile virus RlucRep RNA translation in BHK21 cells at 100 uM, 4 hr post transfection; assay type: functional, BHK-21; procedure, shortened: as §2
Vero [16] = assay: Cytotoxicity against Vero cells by MTT assay; assay type: functional; settings: Chlorocebus sabaeus; procedure, shortened: as §1
[17] = Therapeutic index (CC50/EC50) in Vero cells; assay type: cell-based; settings: monkey, read-out: Ratio CC50/EC50; procedure, shortened: as §3
West Nile virus [18] = assay: Inhibition of West Nile virus in Vero cells at 0.4 uM; values are per cent of control
West Nile virus [19] = assay: Inhibition of West Nile virus in Vero cells at 1.2 uM; values are per cent of control
West Nile virus [20] = assay: Inhibition of West Nile virus in vero cells at 11 uM; values are per cent of control

O=C(Cc1ccc(Cl)cc1)N1N=C(c2cccs2)CC1c1ccc([N+](=O)[O-])cc1 (stereo not given)
EC50 (BHK-21 [1]): 8 µM
CC50 (BHK-21 [2]): > 300 µM
remaining activity at 33 µM (West Nile virus [3]): 23%
Activity (West Nile virus [4]): 92%
EC50 (West Nile virus [5]): 11 µM
remaining activity at 3.7 µM (West Nile virus [6]): 90%
Activity (West Nile virus [7]): 12%
remaining activity at 100 µM (West Nile virus [8]): 23%
Activity (West Nile virus [9]): 16%
EC50 (West Nile virus [10]): 25 µM
Activity (West Nile virus [11]): 80%
Activity (West Nile virus [12]): 81%
EC50 (Vero [13]): 7 µM
selectivity ratio [14]: > 27
Activity (West Nile virus [15]): 93%
CC50 (Vero [16]): > 300 µM
selectivity ratio [17]: > 12
remaining activity at 0.4 µM (West Nile virus [18]): 100%
remaining activity at 1.2 µM (West Nile virus [19]): 92%
remaining activity at 11 µM (West Nile virus [20]): 55%
